Active and inactive are the calls of the source. No cut-off for these calls is given here. Residues, ends and D or L forms follow the SMILES beside them. *: point of attachment. X1 = NCC(CN)CCOc1cc(C(=O)*)cc(OCCC(CN)CN)c1OCCC(CN)CN; Ahx = NCCCCCC(=O)O
How the values were obtained:
[1] = molecular target: T1, Protein farnesyltransferase (Homo sapiens, UniProt P49354+P49356); assay: Inhibition of FTase (unknown origin)-mediated K-Ras4B model peptide KKKKKKSK(Dans)TKCVIM farnesylation by microplate reader analysis; format: protein-complex assay
Method in brief: (§1)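 Recombinant mammalian FTase (50 nM) with dansylated K-Ras4B peptide (1 μM) and FPP (5 μM). Compound tested at 0–500 μM in 50 mM Tris HCl pH 7.5 at 30 °C. Reagents spotted separately, and buffer addition starts the reaction. Fluorescence (ex 340/em 520 nm) followed for 5 min on a plate reader, n = 3. IC50 converted to Ki by Cheng-Prusoff with peptide Km 0.033 μM.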

[2] = molecular target: T1, Protein farnesyltransferase; assay: Inhibition of recombinant FTase (unknown origin)-mediated K-Ras4B model peptide KKKKKKSK(Dans)TKCVIM farnesylation by fluorescence plate reader analysis in presence of FPP; format: protein-complex assay; method in brief: as §1
[3] = molecular target: T1, Protein farnesyltransferase; assay: Inhibition of FTase-mediated prenylation in human A549 cells assessed as inhibition of HDJ-2 processing at 10 to 100 uM treated twice on day 1 and day 3 followed by incubation for 4 days by Western blot analysis; format: cell-based
Method in brief: (§2)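 T24 cells (MEM) or A549 cells (RPMI 1640), each with 10% bovine serum. Cells treated twice with compound at 10, 30 and 100 μM, or DMSO control, then harvested on day 4 and lysed in Tris pH 7.6/Triton X-100 buffer. Lysate (5 µg) run on 7.5% SDS-PAGE, transferred to PVDF, probed with anti-HDJ-2. Read as band shift from processed to unprocessed HDJ-2, detected by HRP anti-rabbit IgG with ECL.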

[4] = system: A549; assay: Drug uptake in human A549 cells assessed as accumulation on plasma membrane at 25 uM after 3 hrs by confocal microscopy; format: ADME, cell-based; conditions: a549, 3 h
Method in brief: (§3)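 A549 cells grown in RPMI 1640 with 10% heat-inactivated FBS at 37 °C, 5% CO2. Seeded on glass dish at 1×10^5 cells/mL, adhered overnight. Fluorescent BODIPY-labelled compound added from DMSO stock at 25 μM (0.1% DMSO final), 3 h at 37 °C. Cells washed four times with PBS, covered with Opti-MEM, imaged by laser scanning confocal microscopy.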

[5] = Drug uptake in human A549 cell nucleus at 25 uM after 3 hrs by confocal microscopy; format: ADME, cell-based; conditions: a549, 3 h; method in brief: as §3
[6] = Drug uptake in human A549 cell cytosol at 25 uM after 3 hrs by confocal microscopy; format: ADME, cell-based; method in brief: as §3
[7] = system: A549; assay: Cellular uptake in human A549 cells at 25 uM after 3 hrs by confocal microscopy; format: ADME, cell-based; conditions: a549, 3 h; method in brief: as §3
[8] = molecular target: T1, Protein farnesyltransferase; assay: Inhibition of FTase-mediated prenylation in human T24 cells assessed as inhibition of HDJ-2 processing at 10 to 100 uM treated twice on day 1 and day 3 followed by incubation for 4 days by Western blot analysis; format: cell-based; conditions: T-24; method in brief: as §2
[9] = system: T-24; assay: Inhibition of GGTase1-mediated prenylation in human T24 cells assessed as inhibition of Rap1A processing at 10 to 100 uM treated twice on day 1 and day 3 followed by incubation for 4 days by Western blot analysis; format: cell-based
Method in brief: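 T24 cells grown in MEM with 10% bovine serum. Treated twice with compound at 10, 30 and 100 μM, or DMSO control, then harvested on day 4 and lysed. Lysate (5 µg) run on 12.5% SDS-PAGE, transferred to PVDF, probed with anti-Rap1A. Geranylgeranylation read as shift from processed to unprocessed Rap1A band, detected by HRP anti-rabbit IgG with ECL.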

Structure (SMILES): CC[C@H](C)[C@H](NC(=O)[C@@H](NC(=O)[C@@H](N)CS)C(C)C)C(=O)N[C@@H](CCSC)C(=O)O
- Ki [1]: 1100 nM

Structure (SMILES): CC[C@H](C)[C@H](NC(=O)[C@@H](NC(=O)[C@H](CS)NC(=O)CCCCCNC(=O)c1cc(OCCC(CN)CN)c(OCCC(CN)CN)c(OCCC(CN)CN)c1)C(C)C)C(=O)N[C@@H](CCSC)C(=O)O ({X1-Ahx}-CVIM-OH)
- Ki [2]: 15 nM
- inhibition [3]: inactive
- Ki [1]: 5 nM

Structure (SMILES): CC[C@H](C)[C@H](NC(=O)[C@@H](NC(=O)[C@H](CS)NC(=O)CCNC(=O)[C@H](CCCCNC(=O)CCC1=C2C(C)=CC(C)=[N+]2[B-](F)(F)n2c(C)cc(C)c21)NC(=O)c1cc(OCCC(CN)CN)c(OCCC(CN)CN)c(OCCC(CN)CN)c1)C(C)C)C(=O)N[C@@H](CCSC)C(=O)O
- Drug uptake [4]: Not Active

Structure (SMILES): COC(=O)[C@H](CCSC)NC(=O)c1ccc(NC[C@H](CS)NC(=O)CCNC(=O)[C@H](CCCCNC(=O)CCC2=C3C(C)=CC(C)=[N+]3[B-](F)(F)n3c(C)cc(C)c32)NC(=O)c2cc(OCCC(CN)CN)c(OCCC(CN)CN)c(OCCC(CN)CN)c2)cc1
- Drug uptake [5]: Not Active
- Drug uptake [6]: Active

Structure (SMILES): CC1=CC(C)=[N+]2C1=C(CCC(=O)NCCCC[C@H](NC(=O)c1cc(OCCC(CN)CN)c(OCCC(CN)CN)c(OCCC(CN)CN)c1)C(=O)O)c1c(C)cc(C)n1[B-]2(F)F
- Drug uptake [7]: Active

Structure (SMILES): CSCC[C@H](NC(=O)c1ccc(NC[C@@H](N)CS)cc1)C(=O)O
- Ki [2]: 785 nM

Structure (SMILES): COC(=O)[C@H](CCSC)NC(=O)c1ccc(NC[C@H](CS)NC(=O)CCCCCNC(=O)c2cc(OCCC(CN)CN)c(OCCC(CN)CN)c(OCCC(CN)CN)c2)cc1
- inhibition [8]: Active
- inhibition [3]: Active
- inhibition [9]: inactive

Structure (SMILES): CSCC[C@H](NC(=O)c1ccc(NC[C@H](CS)NC(=O)CCCCCNC(=O)c2cc(OCCC(CN)CN)c(OCCC(CN)CN)c(OCCC(CN)CN)c2)cc1)C(=O)O
- Ki [2]: 837 nM

Source: ChEMBL document CHEMBL2396639, “Peptidomimetic modification improves cell permeation of bivalent farnesyltransferase inhibitors” (Bioorg Med Chem, 2013)
